Data published in ChEMBL document CHEMBL2021807, “The conversion of oridonin to spirolactone-type or enmein-type diterpenoid: synthesis and biological evaluation of ent-6,7-seco-oridonin derivatives as novel potential anticancer agents” (Eur J Med Chem, 2012).

Tests used:
[1] = system: K562; test: Cytotoxicity against human K562 cells after 72 hrs by MTT assay; format: functional, cell-based; conditions: K562, 72 h
In short: (§1)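 MTT assay. Log-phase cells were seeded at 5×10^4 cells/ml and treated in four replicates at 0.39–100 μg/ml, 37 °C, 5% CO2. At 72 h, MTT (5 mg/ml solution) was added for 4 h, then DMSO, and OD read at 490 nm. Negative reference was 0.1% DMSO; Taxol at 10 μg/ml served as positive reference. IC50 in μM, mean of three experiments.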

[2] = system: Bel-7402; test: Cytotoxicity against human Bel7402 cells after 72 hrs by MTT assay; format: functional, cell-based; conditions: Bel-7402, 72 h; in short: as §1
[3] = system: MGC-803; test: Cytotoxicity against human MGC803 cells after 72 hrs by MTT assay; format: functional, cell-based; conditions: MGC-803, 72 h; in short: as §1
[4] = Cytotoxicity against human CaEs17 cells after 72 hrs by MTT assay; format: functional, cell-based; conditions: CaEs17, 72 h; in short: as §1
[5] = system: HeLa; test: Cytotoxicity against human HeLa cells after 72 hrs by MTT assay; format: functional, cell-based; in short: as §1
[6] = system: A549; test: Cytotoxicity against human A549 cells after 72 hrs by MTT assay; format: functional, cell-based; conditions: A549, 72 h; in short: as §1
[7] = system: MCF7; test: Cytotoxicity against human MCF7 cells after 72 hrs by MTT assay; format: functional, cell-based; conditions: MCF7, 72 h; in short: as §1
[8] = system: MGC-803; test: Antitumor activity against human MGC803 cells xenografted in ICR mouse assessed as inhibition of tumor growth at 10 mg/kg, ip qd for 25 consecutive days dosed 7 days post tumor cells transplantation relative to untreated control; format: functional; conditions: MGC-803, ip, 168 h, read-out: INH, route intraperitoneal
In short: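 MGC-803 gastric cancer tumors in mice, 8 per group. Intraperitoneal dosing at 10 mg/kg in 1% DMSO/2% poloxamer/97% saline, started 7 d after tumor transplantation and given once daily for 25 consecutive days. The negative control received 0.9% saline ip. At the end, mice were killed and weighed and tumors excised and weighed. Inhibition (%) = (1 − mean treated tumor weight/mean control tumor weight) × 100.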

[9] = system: HepG2; test: Cytotoxicity against human HepG2 cells; format: functional, cell-based
[10] = system: MGC-803; test: Antitumor activity against human MGC803 cells xenografted in ICR mouse assessed as inhibition of tumor growth at 10 mg/kg, iv qd for 25 consecutive days dosed 7 days post tumor cells transplantation relative to untreated control; format: functional; conditions: MGC-803, 168 h
In short: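 MGC-803 gastric cancer tumors in mice, 8 per group. Intravenous dosing at 10 mg/kg in 1% DMSO/2% poloxamer/97% saline, started 7 d after tumor transplantation and given once daily for 25 consecutive days. The control group received 0.9% saline ip. Tumors were excised and weighed at the end. Inhibition (%) = (1 − mean treated tumor weight/mean control tumor weight) × 100.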

In the case of `C=C1C(=O)[C@@]23C(=O)OC[C@]4(C(=O)CCC(C)(C)[C@H]4C=O)[C@@H]2CC[C@@H]1[C@H]3OC(=O)c1ccc(C(F)(F)F)cc1`, the IC50 [1] is reported as 2.82 µM, the IC50 [2] is reported as 3.99 µM and the IC50 [3] is reported as 4.93 µM. It also gave an IC50 [4] of 8.96 µM.

Work on `C=C1C(=O)[C@@]23C(=O)OC[C@]4(C(=O)CCC(C)(C)[C@H]4C=O)[C@@H]2CC[C@@H]1[C@H]3OC(=O)c1ccc([N+](=O)[O-])cc1` yielded an IC50 [1] of 1.33 µM, an IC50 [2] of 3.3 µM and an IC50 [3] of 3.33 µM. For the same molecule, the IC50 [4] was 2.68 µM.

Work on `C=C1C(=O)[C@@]23C(=O)OC[C@]4(C(=O)CCC(C)(C)[C@H]4C=O)[C@@H]2CC[C@@H]1[C@H]3OC(=O)c1ccc(F)cc1` yielded an IC50 [1] of 2.7 µM, an IC50 [2] of 3.75 µM and an IC50 [3] of 3.96 µM. It also gave an IC50 [4] of 8.31 µM.

`C=C1C(=O)[C@@]23C(=O)OC[C@]4(C(=O)CCC(C)(C)[C@H]4C=O)[C@@H]2CC[C@@H]1[C@H]3OC(=O)c1ccccc1F` gave an IC50 [1] of 2.86 µM, an IC50 [2] of 3.95 µM and an IC50 [3] of 3.94 µM. The IC50 [4] was 8.55 µM.

`C=C1C(=O)[C@@]23C(=O)OC[C@]4(C(=O)CCC(C)(C)[C@H]4C=O)[C@@H]2CC[C@@H]1[C@H]3OC(=O)c1ccc(Cl)cc1` gave an IC50 [1] of 1.38 µM, an IC50 [2] of 3.84 µM and an IC50 [3] of 3.12 µM. It also gave an IC50 [4] of 2.55 µM.

For `C=C1C(=O)[C@@]23C(=O)OC[C@]4(C(=O)CCC(C)(C)[C@H]4C=O)[C@@H]2CC[C@@H]1[C@H]3OC(=O)c1ccccc1Cl`, the IC50 [1] was 1.22 µM, the IC50 [2] was 2.89 µM and the IC50 [3] was 2.66 µM. For the same molecule, the IC50 [4] was 2.01 µM.

`C=C1C(=O)[C@@]23C(=O)O[C@H]4CCC(C)(C)[C@H]5[C@H](O)OC[C@@]45[C@@H]2CC[C@@H]1[C@H]3O` gave an IC50 [1] of 8.11 µM, an IC50 [5] of 60.7 µM and an IC50 [2] of 33 µM. It also gave an IC50 [6] of 50.9 µM, an IC50 [7] of 68.2 µM and an IC50 [4] of 30.8 µM.

In the case of `C=C1C(=O)[C@@]23C(=O)O[C@H]4CCC(C)(C)[C@H]5C(=O)OC[C@@]45[C@@H]2CC[C@@H]1[C@H]3O`, the IC50 [1] is reported as 2.64 µM, the IC50 [5] is reported as 39.7 µM and the IC50 [2] is reported as 16 µM. It also gave an IC50 [6] of 43.1 µM, an IC50 [7] of 20.3 µM and an IC50 [4] of 23.7 µM.

`C=C1C(=O)[C@@]23C(=O)OC[C@]4(C(=O)CCC(C)(C)[C@H]4C=O)[C@@H]2CC[C@@H]1[C@H]3O` showed an IC50 [1] of 2.18 µM, an inhibition in vivo at 10 mg/kg [8] of 31.4% and an IC50 [5] of 4.63 µM. For the same molecule, the IC50 [2] was 5.03 µM, the IC50 [6] was 4.58 µM and the IC50 [7] was 24 µM. It also gave an IC50 [4] of 5.85 µM.

With `C=C1C(=O)[C@@]23C(=O)OC[C@]4([C@@H](OC(C)=O)CCC(C)(C)[C@H]4C=O)[C@@H]2CC[C@@H]1[C@H]3O` the IC50 [1] was 9.56 µM, the IC50 [5] was 79.4 µM and the IC50 [2] was 75.4 µM. It also gave an IC50 [6] of 26 µM, an IC50 [7] of 76.7 µM and an IC50 [4] of 72.5 µM.

In the case of `C=C1C(=O)[C@@]23C(=O)OC[C@]4(C(=O)CCC(C)(C)[C@H]4C=O)[C@@H]2CC[C@@H]1[C@H]3OC(C)=O`, the IC50 [1] is reported as 1.39 µM, the IC50 [2] is reported as 1.73 µM and the IC50 [3] is reported as 1.66 µM. The IC50 [4] was 1.35 µM.

`C=C1C(=O)[C@@]23C(=O)OC[C@]4(C(=O)CCC(C)(C)[C@H]4C=O)[C@@H]2CC[C@@H]1[C@H]3OC(=O)CC` showed an IC50 [1] of 1.31 µM, an IC50 [2] of 1.65 µM and an IC50 [3] of 1.78 µM. For the same molecule, the IC50 [4] was 1.4 µM.

With `C=C1C(=O)[C@@]23C(=O)OC[C@]4(C(=O)CCC(C)(C)[C@H]4C=O)[C@@H]2CC[C@@H]1[C@H]3OC(=O)c1ccccc1` the IC50 [1] was 1.48 µM, the IC50 [2] was 1.85 µM and the IC50 [3] was 1.92 µM. It also gave an IC50 [4] of 1.71 µM.

Molecule `C=C1C(=O)[C@@]23C(=O)OC[C@]4(C(=O)CCC(C)(C)[C@H]4C=O)[C@@H]2CC[C@@H]1[C@H]3OC(=O)c1ccc(C)cc1` has an IC50 [1] of 1.27 µM, an IC50 [2] of 1.54 µM and an IC50 [3] of 2.24 µM. It also gave an IC50 [4] of 1.05 µM.

`C=C1C(=O)[C@@]23C(=O)OC[C@]4(C(=O)CCC(C)(C)[C@H]4C=O)[C@@H]2CC[C@@H]1[C@H]3OC(=O)c1ccc(OC)cc1` gave an IC50 [1] of 1.65 µM, an IC50 [2] of 2.8 µM and an IC50 [3] of 1.87 µM. It also gave an IC50 [4] of 2.98 µM.

Molecule `C=C1C(=O)[C@]23C[C@H]1C[C@H](O)[C@H]2[C@@]12CO[C@@H](O)[C@@H]1C(C)(C)CC[C@@H]2OC3=O` [EPINODOSIN] has an IC50 [9] of 0.45 µM.

For `C=C1C(=O)[C@]23[C@H](O)[C@H]1CC[C@H]2[C@@]12CO[C@]3(O)[C@@H](O)[C@@H]1C(C)(C)CC[C@@H]2O` [ORIDONIN], the IC50 [1] was 4.76 µM, the inhibition in vivo at 10 mg/kg [8] was 26.3% and the IC50 [5] was 32.7 µM. It also gave an IC50 [2] of 7.48 µM, an IC50 [3] of 5.69 µM and an IC50 [6] of 26.2 µM. It also gave an IC50 [7] of 14.6 µM and an IC50 [4] of 11 µM.

Molecule `CC(=O)O[C@H]1C(=O)[C@@]2(C)[C@H]([C@H](OC(=O)c3ccccc3)[C@]3(O)C[C@H](OC(=O)[C@H](O)[C@@H](NC(=O)c4ccccc4)c4ccccc4)C(C)=C1C3(C)C)[C@]1(OC(C)=O)CO[C@@H]1C[C@@H]2O` [PACLITAXEL] has an inhibition in vivo at 10 mg/kg [10] of 66.6%, an IC50 [1] of 0.41 µM and an IC50 [2] of 1.89 µM. The IC50 [3] was 0.85 µM and the IC50 [4] was 0.43 µM.

In the case of `C=C1C(=O)[C@]23C[C@H]1CC[C@H]2[C@@]1(CCCC(C)(C)[C@H]1CO)COC3=O` [SCULPONEATIN N], the IC50 [1] is reported as 0.21 µM.
